Experimental data taken from ChEMBL document CHEMBL2203234, “Optimisation of imidazole compounds as selective TAAR1 agonists: discovery of RO5073012” (Bioorg Med Chem Lett, 2012).
Converted amounts (≈) assume the structure as drawn. Blank lines part the entries; values can stand above or below the compound they belong to.

Experiments:
[1] = target: T1, Trace amine-associated receptor 1 (Homo sapiens, UniProt Q96RJ0); assay: Displacement of (S)-4-(2,4-difluorophenyl-3-tritio) -4,5-dihydro-2-oxazolamine from human TAAR1 receptor expressed in HEK293 cells after 90 mins by beta counting analysis; assay type: cell-based
T1 sequence (Q96RJ0 whole entry): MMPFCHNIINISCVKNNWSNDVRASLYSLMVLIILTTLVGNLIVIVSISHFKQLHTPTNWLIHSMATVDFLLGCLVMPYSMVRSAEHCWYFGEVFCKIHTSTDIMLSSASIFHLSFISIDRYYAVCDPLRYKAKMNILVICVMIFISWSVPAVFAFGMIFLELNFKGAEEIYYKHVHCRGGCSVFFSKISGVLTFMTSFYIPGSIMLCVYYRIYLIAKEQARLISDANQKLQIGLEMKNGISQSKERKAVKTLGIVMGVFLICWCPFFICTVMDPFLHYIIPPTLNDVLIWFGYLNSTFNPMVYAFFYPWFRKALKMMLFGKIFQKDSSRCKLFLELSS

CHL = assay: Selectivity ratio of Ki for human adrenergic alpha2A receptor expressed in CHL cells to Ki for human TAAR1 receptor; assay type: cell-based
[2] = target: Trace amine-associated receptor 1 (Mus musculus, UniProt Q923Y8); assay: Agonist activity at mouse TAAR1 receptor expressed in HEK293 cells after 30 mins; assay type: functional, cell-based
[3] = target: Trace amine-associated receptor 1 (Rattus norvegicus, UniProt Q923Y9); assay: Agonist activity at rat TAAR1 receptor expressed in HEK293 cells after 30 mins; assay type: functional, cell-based
[4] = target: Trace amine-associated receptor 1 (Mus musculus) (UniProt Q923Y8); assay: Agonist activity at mouse TAAR1 receptor expressed in HEK293 cells after 30 mins relative to control; assay type: functional, cell-based
[5] = target: Trace amine-associated receptor 1 (Rattus norvegicus) (UniProt Q923Y9); assay: Agonist activity at rat TAAR1 receptor expressed in HEK293 cells after 30 mins relative to control; assay type: functional, cell-based
[6] = Volume of distribution at steady state in rat at 4.8 mg/kg, iv; assay type: ADME, organism-based; design: dose 4.8 mg/kg, route intravenous; conditions: in vivo, read-out: Vdss
Liver = assay: Intrinsic clearance in mouse liver microsomes assessed per mg protein; assay type: ADME, Microsome
Liver microsomes [7] = assay: Intrinsic clearance in rat liver microsomes assessed per mg protein; assay type: ADME, Microsome
[8] = Ratio of drug level in brain to plasma in rat at 4.8 mg/kg, iv; assay type: ADME, organism-based; design: dose 4.8 mg/kg, route intravenous; conditions: brain and plasma, read-out: BPR
[9] = Clearance in mouse at 5 mg/kg, iv; assay type: ADME, organism-based; design: dose 5 mg/kg, route intravenous; conditions: in vivo
[10] = Oral bioavailability in mouse at 10 mg/kg; assay type: ADME, organism-based; conditions: in vivo
[11] = Half life in mouse at 10 mg/kg, po; assay type: ADME, organism-based; design: dose 10 mg/kg, route oral; conditions: in vivo
[12] = Dissociation constant, pKa of the compound; assay type: physicochemical
[13] = Half life in rat at 3.8 mg/kg, po; assay type: ADME, organism-based; design: dose 3.8 mg/kg, route oral; conditions: in vivo
[14] = Ratio of drug level in brain to plasma in mouse at 5 mg/kg, iv; assay type: ADME, organism-based; design: dose 5 mg/kg, route intravenous; conditions: brain and plasma, read-out: BPR
[15] = Volume of distribution at steady state in mouse at 5 mg/kg, iv; assay type: ADME, organism-based; design: dose 5 mg/kg, route intravenous; conditions: in vivo, read-out: Vdss
Rattus norvegicus = assay: Inhibition of cocaine-induced hyperlocomotion in po dosed Wistar rat assessed as reduction in locomotor activity after 30 mins; assay type: functional, organism-based
Outline: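 Rats were pretreated orally with several doses of test compound. Hyperlocomotion was then induced with cocaine at 20 mg/kg i.p., and the reduction in locomotor activity was recorded.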

[16] = Cmax in mouse at 10 mg/kg, po; assay type: ADME, organism-based; design: dose 10 mg/kg, route oral; conditions: in vivo
[17] = Permeability of the compound by PAMPA assay; assay type: ADME; conditions: read-out: permeability
[18] = Oral bioavailability in rat at 3.8 mg/kg; assay type: ADME, organism-based; conditions: in vivo
[19] = Fraction unbound in rat plasma; assay type: ADME, cell-free
[20] = Cmax in rat at 3.8 mg/kg, po; assay type: ADME, organism-based; design: dose 3.8 mg/kg, route oral; conditions: in vivo
Liver microsomes [21] = assay: Intrinsic clearance in human liver microsomes assessed per mg protein; assay type: ADME, Microsome
[22] = Clearance in rat at 4.8 mg/kg, iv; assay type: ADME, organism-based; design: dose 4.8 mg/kg, route intravenous; conditions: in vivo
[23] = Thermodynamic solubility of the compound at pH 6.5; assay type: physicochemical; conditions: buffer, read-out: Therm_solubility
Outline: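 Thermodynamic solubility determined using solid material, with the final pH being 6.5; value expressed in µg/ml.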

[24] = Fraction unbound in mouse plasma; assay type: ADME, cell-free
[25] = Lipophilicity, log D of the compound; assay type: physicochemical; conditions: octanol/water
Outline: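 Distribution coefficient (logD) measured at pH 7.4.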

Chain of Trace amine-associated receptor 1 (Rattus norvegicus) (Q923Y9 whole entry): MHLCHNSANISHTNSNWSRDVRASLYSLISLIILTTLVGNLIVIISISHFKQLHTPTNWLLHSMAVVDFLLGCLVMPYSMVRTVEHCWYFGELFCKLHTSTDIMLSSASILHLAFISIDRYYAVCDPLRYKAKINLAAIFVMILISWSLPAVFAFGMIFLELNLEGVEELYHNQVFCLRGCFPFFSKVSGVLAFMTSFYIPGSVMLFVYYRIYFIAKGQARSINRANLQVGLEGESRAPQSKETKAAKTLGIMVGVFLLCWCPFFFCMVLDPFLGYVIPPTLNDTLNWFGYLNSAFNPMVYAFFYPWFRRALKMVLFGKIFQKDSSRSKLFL
Chain of Trace amine-associated receptor 1 (Rattus norvegicus, UniProt Q923Y9) (Q923Y9 whole entry): as above
Chain of Trace amine-associated receptor 1 (Mus musculus) (Q923Y8 whole entry): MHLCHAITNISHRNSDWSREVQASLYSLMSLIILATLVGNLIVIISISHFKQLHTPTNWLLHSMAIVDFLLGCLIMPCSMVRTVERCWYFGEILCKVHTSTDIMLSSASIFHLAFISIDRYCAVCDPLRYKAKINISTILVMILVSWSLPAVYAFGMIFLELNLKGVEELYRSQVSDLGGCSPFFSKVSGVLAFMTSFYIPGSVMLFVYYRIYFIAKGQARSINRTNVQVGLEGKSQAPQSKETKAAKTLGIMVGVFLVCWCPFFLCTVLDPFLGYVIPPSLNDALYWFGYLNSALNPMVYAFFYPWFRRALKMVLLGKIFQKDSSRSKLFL
Chain of Trace amine-associated receptor 1 (Mus musculus, UniProt Q923Y8) (Q923Y8 whole entry): as above

- Ki [1]: 1270 nM
SMILES: CN(Cc1ncc[nH]1)c1ccccc1
- Ratio Ki (CHL): 0.2

- EC50 [2]: 28 nM
- EC50 [3]: 7.3 nM
- Emax [4]: 45%
- Emax [5]: 34%
SMILES: CC(C)N(Cc1cnc[nH]1)c1ccccc1

- EC50 [2]: 500 nM
- EC50 [3]: 400 nM
- Emax [4]: 54%
- Emax [5]: 60%
SMILES: CC(C)N(Cc1ncc[nH]1)c1cccc(Cl)c1

- Ki [1]: 1640 nM
SMILES: c1ccc(CC2=NCCN2)cc1 [TOLAZOLINE]
- Ratio Ki (CHL): 0.06

- Ki [1]: 4250 nM
SMILES: c1ccc(NCc2ncc[nH]2)cc1
- Ratio Ki (CHL): 0.2

Second part, the compound before the results:

SMILES: FC(F)(F)c1cccc(C(F)(F)F)c1Cc1ncc[nH]1
- Ki [1]: 13300 nM

SMILES: COc1cccc(N(Cc2cnc[nH]2)C(C)C)n1
- EC50 [3]: 25 nM
- Emax [4]: 35%
- Emax [5]: 18%

SMILES: CC(C)N(Cc1cnc[nH]1)c1cccc(Cl)c1
- EC50 [2]: 10 nM
- EC50 [3]: 27 nM
- Emax [4]: 50%
- Emax [5]: 22%

SMILES: c1ccc2c(c1)CCCN2Cc1c[nH]cn1
- Ratio Ki (CHL): 4

SMILES: c1ccc2c(c1)CCCN2Cc1cnc[nH]1
- Ki [1]: 12 nM

SMILES: Clc1cccc(Cl)c1Cc1ncc[nH]1
- Ki [1]: 1390 nM
- Ratio Ki (CHL): 0.7

SMILES: CC(C)N(Cc1cnc[nH]1)c1cc(Cl)cc(Cl)c1
- Ki [1]: 4 nM
- Ratio Ki (CHL): 37

SMILES: CC(C)N(Cc1cnc[nH]1)c1ccc(Cl)cc1
- Vd [6]: 4.1 L/kg
- CLint (Liver): 17.5 µL/min/mg
- CLint (Liver microsomes [7]): 70 µL/min/mg
- Kp [8]: 6.6
- clearance [9]: 24 mL/min/kg
- bioavailability [10]: 86%
- half-life [11]: 1.8 h
- pKa [12]: 3.5
- half-life [13]: 1 h
- Kp [14]: 0.6
- Vd [15]: 2 L/kg
- inhibition (Rattus norvegicus): Dose-dependent effect
- Cmax [16]: 1740 ng/mL
- Papp [17]: 2.7 ×10⁻⁶ cm/s
- bioavailability [18]: 66%
- fraction unbound [19]: 0.06
- Cmax [20]: 519 ng/mL
- EC50 [3]: 25 nM
- CLint (Liver microsomes [21]): 18 µL/min/mg
- Emax [4]: 26%
- clearance [22]: 40 mL/min/kg
- solubility thermodynamic [23]: 97 µg/mL (≈ 388 µM)
- fraction unbound [24]: 0.08
- logD [25]: 3.3
- Emax [5]: 24%

SMILES: COc1cccc(N(Cc2cnc[nH]2)C(C)C)c1
- EC50 [2]: 72 nM
- EC50 [3]: 61 nM
- Emax [4]: 55%
- Emax [5]: 25%
